This is an account of results in ChEMBL document CHEMBL1136724 (J Med Chem, 2003).

SMILES strings stand for the structures.

The target of one data set is T1, Nitric oxide synthase 1 (Homo sapiens, UniProt P29475). Briefly: Inhibitory activity of 100 uM compound against human neuronal nitric oxide synthase; Range is […]%-[…]%.
T1 sequence (P29475 whole entry): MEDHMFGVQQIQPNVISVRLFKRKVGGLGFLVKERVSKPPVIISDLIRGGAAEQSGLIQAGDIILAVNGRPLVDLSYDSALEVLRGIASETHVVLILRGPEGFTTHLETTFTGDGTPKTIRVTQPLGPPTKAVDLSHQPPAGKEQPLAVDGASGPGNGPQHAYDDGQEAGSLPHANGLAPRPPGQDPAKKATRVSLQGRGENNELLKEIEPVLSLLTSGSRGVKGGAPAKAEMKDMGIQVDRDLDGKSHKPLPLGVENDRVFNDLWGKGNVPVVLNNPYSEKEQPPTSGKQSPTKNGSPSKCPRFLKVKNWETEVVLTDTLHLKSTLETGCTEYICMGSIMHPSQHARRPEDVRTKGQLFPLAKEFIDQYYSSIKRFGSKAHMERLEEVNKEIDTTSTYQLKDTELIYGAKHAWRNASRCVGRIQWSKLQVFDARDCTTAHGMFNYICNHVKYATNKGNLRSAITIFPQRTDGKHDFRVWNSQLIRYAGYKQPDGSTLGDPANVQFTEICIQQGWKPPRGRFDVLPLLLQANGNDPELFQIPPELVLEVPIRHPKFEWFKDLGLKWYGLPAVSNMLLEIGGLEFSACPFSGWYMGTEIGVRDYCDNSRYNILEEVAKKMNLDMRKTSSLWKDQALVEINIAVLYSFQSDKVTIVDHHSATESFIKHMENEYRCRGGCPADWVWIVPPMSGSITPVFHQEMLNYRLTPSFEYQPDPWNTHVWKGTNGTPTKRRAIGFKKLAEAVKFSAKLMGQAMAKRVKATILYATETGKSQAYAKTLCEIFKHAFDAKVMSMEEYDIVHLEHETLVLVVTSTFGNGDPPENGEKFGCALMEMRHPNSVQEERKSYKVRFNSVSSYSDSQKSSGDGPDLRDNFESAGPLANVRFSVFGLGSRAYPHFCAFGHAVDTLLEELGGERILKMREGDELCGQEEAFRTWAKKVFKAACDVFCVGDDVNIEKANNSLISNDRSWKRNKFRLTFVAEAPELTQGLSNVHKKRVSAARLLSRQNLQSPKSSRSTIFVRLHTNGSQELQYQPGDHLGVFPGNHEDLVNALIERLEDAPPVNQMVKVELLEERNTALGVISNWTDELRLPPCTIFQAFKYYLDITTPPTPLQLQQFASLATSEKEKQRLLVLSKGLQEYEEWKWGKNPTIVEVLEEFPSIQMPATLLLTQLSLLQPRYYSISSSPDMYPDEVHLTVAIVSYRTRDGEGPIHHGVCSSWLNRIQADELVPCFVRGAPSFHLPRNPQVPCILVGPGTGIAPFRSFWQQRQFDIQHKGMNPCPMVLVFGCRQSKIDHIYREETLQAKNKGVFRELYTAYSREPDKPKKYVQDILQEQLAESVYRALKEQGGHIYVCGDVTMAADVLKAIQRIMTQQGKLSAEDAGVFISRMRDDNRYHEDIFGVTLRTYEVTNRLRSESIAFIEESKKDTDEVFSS
Conditions: not given
The compound `CSCCOC(=O)N1CCC2(CC1)N=C(N)c1c(F)cccc1N2` showed an inhibition of 50%.

The next data set deals with Rattus norvegicus. Put plainly: Inhibition of LPS induced nitrite production in rat following 4 hr of oral administration. It counts as functional. To be noted: read-out: ID50 (the source's name).
For `NC1=NC(C2CCC2)Nc2cccc(F)c21` (configuration not stated), the ED50 is over 30 µmol/kg.
On the same count and under the same terms, for `N#Cc1ccc(C(=O)N2CCC3(CC2)N=C(N)c2c(F)ccc(F)c2N3)cn1` the value was 3 µmol/kg; for `NC1=NC(c2ccc(F)cc2)Nc2cccc(F)c21` (configuration not stated), over 30 µmol/kg.
With `N#Cc1ccc(C(=O)N2CCC3(CC2)N=C(N)c2c(F)ccc(F)c2N3)cc1`, the ED50 was 3 µmol/kg.
For `CNC(=N)NCCC[C@H](N)C(=O)O` [TILARGININE], the ED50 was determined as 700 µmol/kg.
In the case of `NC1=NC(c2ccco2)Nc2c(F)ccc(F)c21` (configuration not stated), the ED50 stood at 16 µmol/kg.
Take `CC(=N)NCCCC[C@H](N)C(=O)O` [L-NIL]: the ED50 was 9 µmol/kg.
Take `COC(=O)[C@@H](N)CCCNC(=N)N[N+](=O)[O-]` [L-NAME]: the ED50 was over 300 µmol/kg.
Turning to `N#Cc1ccc(C(=O)N2CCC3(CC2)N=C(N)c2c(F)cccc2N3)cc1`, the ED50 turned out to be 14 µmol/kg.

The target in the next data set is T1, Nitric oxide synthase 1. Briefly: Inhibitory activity of 100 uM compound against human neuronal nitric oxide synthase; range is […]%-[…]%. To be noted: at 100 µM.
With `CCOC(=O)N1CCC2(CC1)N=C(N)c1c(Cl)cccc1N2`, the inhibition is 50%.

Another data set concerns DLD-1. Briefly: Inhibitory activity against synthesis of inducible nitric oxide synthase by DLD-1 cells. It counts as functional, cell-based. To be noted: Homo sapiens. The procedure, abridged:
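Intact human DLD-1 cells preincubated with a cytokine cocktail to induce NO production; inhibition of NO production measured; IC50 is the mean of at least two separate measurements.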
On to `CCOC(=O)N1CCC2(CC1)N=C(N)c1sccc1N2`, for which the IC50 was over 500 µM.
With `NC1=NC(C2CCC2)Nc2cccc(F)c21` (configuration not stated), the IC50 is 1.2 µM.
Turning to `CCOC(=O)N1CCC2(CC1)N=C(N)c1c(F)cccc1N2`, the IC50 turned out to be 9.6 µM.
For the compound `N#Cc1ccc(C(=O)N2CCC3(CC2)N=C(N)c2c(F)ccc(F)c2N3)cn1`, the IC50 worked out at 0.9 µM.
In turn, `NC1=NC(c2ccc(F)cc2)Nc2cccc(F)c21` (configuration not stated) returned a 50% inhibitory concentration (IC50) of 4 µM.
Take `CCOC(=O)N1CCC2(CC1)N=C(N)c1c(Cl)cccc1N2`: inhibition was half-maximal at 9.2 µM (IC50).
In turn, `N#Cc1ccc(C(=O)N2CCC3(CC2)N=C(N)c2c(F)ccc(F)c2N3)cc1` yielded an IC50 of 1.6 µM.
With `NC1=NC2(CCN(C(=O)c3ccsc3)CC2)Nc2cccc(F)c21`, the IC50 came to 12 µM.
In turn, `CNC(=N)NCCC[C@H](N)C(=O)O` [TILARGININE] had an IC50 of 21 µM.
Regarding `CSCCOC(=O)N1CCC2(CC1)N=C(N)c1c(F)cccc1N2`, the IC50 came out at 11 µM.
`NC1=NC(c2ccco2)Nc2c(F)ccc(F)c21` (configuration not stated): the 50% inhibitory concentration (IC50) is 0.2 µM.
Still for that read-out and setting: for `CC(=N)NCCCC[C@H](N)C(=O)O` [L-NIL] the value was 2.8 µM; for `COC(=O)[C@@H](N)CCCNC(=N)N[N+](=O)[O-]` [L-NAME], over 300 µM; for `N#Cc1ccc(C(=O)N2CCC3(CC2)N=C(N)c2c(F)cccc2N3)cc1`, 4.5 µM.
As to `N=C(N)NN` [PIMAGEDINE], the IC50 was over 1000 µM.

The target in another data set is T2, Nitric oxide synthase 3 (Homo sapiens, UniProt P29474).
T2 sequence (P29474 whole entry): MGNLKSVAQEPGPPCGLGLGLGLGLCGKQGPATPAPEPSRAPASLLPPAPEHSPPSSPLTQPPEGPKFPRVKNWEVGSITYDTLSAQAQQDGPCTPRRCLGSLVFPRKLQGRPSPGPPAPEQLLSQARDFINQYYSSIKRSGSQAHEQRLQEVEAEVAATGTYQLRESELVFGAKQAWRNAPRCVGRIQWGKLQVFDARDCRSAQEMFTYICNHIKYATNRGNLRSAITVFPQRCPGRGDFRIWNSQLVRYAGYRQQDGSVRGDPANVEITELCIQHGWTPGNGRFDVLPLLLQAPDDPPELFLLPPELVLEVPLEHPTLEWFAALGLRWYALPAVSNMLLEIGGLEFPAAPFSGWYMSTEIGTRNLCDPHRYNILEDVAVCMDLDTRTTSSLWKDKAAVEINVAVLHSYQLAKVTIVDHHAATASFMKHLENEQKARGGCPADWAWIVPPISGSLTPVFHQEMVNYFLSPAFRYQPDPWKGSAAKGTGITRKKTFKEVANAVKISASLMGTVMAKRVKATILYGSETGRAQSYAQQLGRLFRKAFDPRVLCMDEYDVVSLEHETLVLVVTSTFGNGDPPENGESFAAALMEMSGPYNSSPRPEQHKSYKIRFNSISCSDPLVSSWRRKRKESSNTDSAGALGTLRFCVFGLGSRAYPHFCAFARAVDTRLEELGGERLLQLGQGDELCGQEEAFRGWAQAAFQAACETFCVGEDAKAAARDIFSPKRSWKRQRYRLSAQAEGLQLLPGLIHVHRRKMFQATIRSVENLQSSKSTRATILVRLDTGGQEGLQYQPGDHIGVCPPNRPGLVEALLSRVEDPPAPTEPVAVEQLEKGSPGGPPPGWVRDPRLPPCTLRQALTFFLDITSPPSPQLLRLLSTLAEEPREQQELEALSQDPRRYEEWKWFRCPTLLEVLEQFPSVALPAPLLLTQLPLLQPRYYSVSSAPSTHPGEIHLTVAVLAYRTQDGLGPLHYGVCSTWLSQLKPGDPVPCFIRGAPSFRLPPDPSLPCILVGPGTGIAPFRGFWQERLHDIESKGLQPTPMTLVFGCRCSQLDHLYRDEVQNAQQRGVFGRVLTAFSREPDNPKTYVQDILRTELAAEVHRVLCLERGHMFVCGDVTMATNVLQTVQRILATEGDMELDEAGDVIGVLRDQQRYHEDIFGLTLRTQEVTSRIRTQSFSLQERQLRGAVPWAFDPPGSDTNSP
Briefly: Inhibitory activity against human endothelial nitric oxide synthase.
Conditions: not given
In the case of `CCOC(=O)N1CCC2(CC1)N=C(N)c1sccc1N2`, the IC50 was 100 µM.
Same read-out and setting: for `NC1=NC(C2CCC2)Nc2cccc(F)c21` (configuration not stated) the value was 4.6 µM; for `CCOC(=O)N1CCC2(CC1)N=C(N)c1c(F)cccc1N2`, 100 µM.
`NC1=NC(c2ccco2)Nc2c(F)ccc(F)c21` (configuration not stated) came in with an IC50 of 0.18 µM.
`CC(=N)NCCCC[C@H](N)C(=O)O` [L-NIL] came in with an IC50 of 2.6 µM.
`N=C(N)NN` [PIMAGEDINE] came in with an IC50 of 100 µM.

System in the next data set: not listed separately
Put plainly: Pharmacokinetic parameter pKa for amidine group of compound was evaluated. It counts as physicochemical.
Conditions: not given
`N#Cc1ccc(C(=O)N2CCC3(CC2)N=C(N)c2c(F)ccc(F)c2N3)cc1` came in with a pKa of 8.4.
Same read-out and setting: for `N#Cc1ccc(C(=O)N2CCC3(CC2)N=C(N)c2c(F)cccc2N3)cc1` the value was 9.1.

In a further data set the target is T1, Nitric oxide synthase 1. Briefly: Inhibitory activity against human neuronal nitric oxide synthase.
Conditions: not given
On to `CCOC(=O)N1CCC2(CC1)N=C(N)c1sccc1N2`, for which the concentration for half-maximal inhibition (IC50) came out at 50 µM.
The compound `NC1=NC(C2CCC2)Nc2cccc(F)c21` (configuration not stated) gave an IC50 of 1 µM.
In turn, `CCOC(=O)N1CCC2(CC1)N=C(N)c1c(F)cccc1N2` gave an IC50 of 40 µM.
In the case of `NC1=NC(c2ccc(F)cc2)Nc2cccc(F)c21` (configuration not stated), 3.5 µM corresponded to half-maximal inhibition (IC50).
In turn, `N#Cc1ccc(C(=O)N2CCC3(CC2)N=C(N)c2c(F)ccc(F)c2N3)cc1` yielded an IC50 of 3.3 µM.
As to `NC1=NC2(CCN(C(=O)c3ccsc3)CC2)Nc2cccc(F)c21`, the IC50 stood at 70 µM.
The compound `NC1=NC(c2ccco2)Nc2c(F)ccc(F)c21` (configuration not stated) registered an IC50 of 0.06 µM.
Regarding `CC(=N)NCCCC[C@H](N)C(=O)O` [L-NIL], the IC50 was found to be 1.5 µM.
`COC(=O)[C@@H](N)CCCNC(=N)N[N+](=O)[O-]` [L-NAME]: it took 0.15 µM to reach half-maximal inhibition (IC50).
Compound `N#Cc1ccc(C(=O)N2CCC3(CC2)N=C(N)c2c(F)cccc2N3)cc1` registered an IC50 of 12 µM.
`N=C(N)NN` [PIMAGEDINE]: the half-inhibitory concentration (IC50) is 5.9 µM.

Another data set concerns the target T3, Nitric oxide synthase 3 (Homo sapiens) (UniProt P29474).
T3 sequence (whole entry): T2 sequence (P29474 whole entry)
Put plainly: Inhibitory activity of 100 uM compound against human endothelial nitric oxide synthase.
Conditions: not given
Take `NC1=NC(c2ccc(F)cc2)Nc2cccc(F)c21` (configuration not stated): the inhibition is under 25%.
`NC1=NC2(CCN(C(=O)c3ccsc3)CC2)Nc2cccc(F)c21` yielded an inhibition of under 25%.

The next data set deals with Nitric oxide synthase, inducible (Homo sapiens, UniProt P35228). Briefly: Inhibitory activity of compound against human inducible nitric oxide synthase.
Nitric oxide synthase, inducible, sequence (P35228 whole entry): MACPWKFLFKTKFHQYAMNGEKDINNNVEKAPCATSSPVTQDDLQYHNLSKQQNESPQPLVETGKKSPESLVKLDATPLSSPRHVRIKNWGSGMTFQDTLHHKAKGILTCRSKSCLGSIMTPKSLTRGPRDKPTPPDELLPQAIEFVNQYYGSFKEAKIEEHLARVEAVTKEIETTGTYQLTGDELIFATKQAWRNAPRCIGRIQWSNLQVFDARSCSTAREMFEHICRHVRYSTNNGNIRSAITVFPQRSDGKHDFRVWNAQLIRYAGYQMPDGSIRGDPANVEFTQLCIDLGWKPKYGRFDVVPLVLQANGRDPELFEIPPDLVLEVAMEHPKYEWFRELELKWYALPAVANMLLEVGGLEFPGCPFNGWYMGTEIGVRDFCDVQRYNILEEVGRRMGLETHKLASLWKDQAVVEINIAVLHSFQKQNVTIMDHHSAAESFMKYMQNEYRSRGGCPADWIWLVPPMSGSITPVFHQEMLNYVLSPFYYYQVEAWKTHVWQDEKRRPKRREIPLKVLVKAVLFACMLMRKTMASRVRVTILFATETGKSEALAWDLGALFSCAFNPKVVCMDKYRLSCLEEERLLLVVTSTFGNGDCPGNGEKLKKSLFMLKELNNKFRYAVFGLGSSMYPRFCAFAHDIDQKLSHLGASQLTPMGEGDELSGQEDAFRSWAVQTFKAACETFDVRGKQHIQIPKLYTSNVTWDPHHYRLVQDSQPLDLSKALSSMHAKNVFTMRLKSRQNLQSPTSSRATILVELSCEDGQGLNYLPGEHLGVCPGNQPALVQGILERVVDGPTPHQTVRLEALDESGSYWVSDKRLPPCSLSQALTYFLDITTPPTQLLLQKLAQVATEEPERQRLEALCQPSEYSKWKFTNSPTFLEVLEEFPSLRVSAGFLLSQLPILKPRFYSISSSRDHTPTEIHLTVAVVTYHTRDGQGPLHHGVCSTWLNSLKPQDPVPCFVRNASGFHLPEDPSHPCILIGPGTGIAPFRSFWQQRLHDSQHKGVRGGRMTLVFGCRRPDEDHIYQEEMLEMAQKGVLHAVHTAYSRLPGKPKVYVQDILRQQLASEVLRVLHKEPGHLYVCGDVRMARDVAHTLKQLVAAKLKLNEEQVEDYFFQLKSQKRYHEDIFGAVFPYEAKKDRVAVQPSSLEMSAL
Conditions: not given
Compound `CCOC(=O)N1CCC2(CC1)N=C(N)c1sccc1N2` had an IC50 of 0.3 µM.
Same read-out and setting: for `NC1=NC(c2cccs2)Nc2ccccc21` (configuration not stated) the value was 0.4 µM; for `NC1=NCNc2ccccc21`, 40 µM.
`NC1=NC(C2CC2)Nc2ccccc21` (configuration not stated) yielded an IC50 of 1.1 µM.
`NC1=NC(C2CCC2)Nc2cccc(F)c21` (configuration not stated) returned an IC50 of 0.02 µM.
On the same count and under the same terms, for `CCOC(=O)N1CCC2(CC1)N=C(N)c1c(F)cccc1N2` the value was 0.035 µM; for `CC1N=C(N)c2ccccc2N1` (configuration not stated), 9.8 µM; for `NC1=NC2(CCNCC2)Nc2ccccc21`, about 50 µM.
`NC1=NC(c2ccc(F)cc2)Nc2cccc(F)c21` (configuration not stated) returned an IC50 of 0.05 µM.
Still for that read-out and setting: for `CCOC(=O)N1CCC2(CC1)N=C(N)c1c(Cl)cccc1N2` the value was 0.047 µM; for `N#Cc1ccc(C(=O)N2CCC3(CC2)N=C(N)c2c(F)ccc(F)c2N3)cc1`, 0.048 µM.
Turning to `NC1=NC(C2CCC2)Nc2ccccc21` (configuration not stated), 1.1 µM corresponded to half-maximal inhibition (IC50).
In the case of `NC1=NC2(CCN(C(=O)c3ccsc3)CC2)Nc2cccc(F)c21`, the IC50 was determined as 0.067 µM.
On to `CC1(C)N=C(N)c2ccccc2N1`, for which inhibition was half-maximal at 52 µM (IC50).
`CSCCOC(=O)N1CCC2(CC1)N=C(N)c1c(F)cccc1N2` showed a half-maximal inhibitory concentration (IC50) of 0.039 µM.
In turn, `NC1=NC(c2ccco2)Nc2c(F)ccc(F)c21` (configuration not stated) yielded an IC50 of 0.002 µM.
Consider `NC1=NC(C2CCCC2)Nc2ccccc21` (configuration not stated), for which the IC50 is 4.5 µM.
On to `CC(=N)NCCCC[C@H](N)C(=O)O` [L-NIL], for which the IC50 amounted to 0.1 µM.
As to `CCC1N=C(N)c2ccccc2N1` (configuration not stated), 0.9 µM corresponded to half-maximal inhibition (IC50).
`NC1=NC(c2ccco2)Nc2ccccc21` (configuration not stated) registered an IC50 of 0.2 µM.
The compound `NC1=NC(c2ccccc2)Nc2ccccc21` (configuration not stated) registered an IC50 of 2.5 µM.
The same measure, in the same setting: for `N#Cc1ccc(C(=O)N2CCC3(CC2)N=C(N)c2c(F)cccc2N3)cc1` the value was 0.027 µM; for `CCC1(C)N=C(N)c2ccccc2N1` (configuration not stated), 32 µM.
On the same count and under the same terms, for `N=C(N)NN` [PIMAGEDINE] the value was 3.9 µM.

The species named for the next data set is Rattus norvegicus. Briefly: animal or person.
Conditions: not given
In the case of `N#Cc1ccc(C(=O)N2CCC3(CC2)N=C(N)c2c(F)ccc(F)c2N3)cn1`, the ED50 was about 10 µmol/kg.

Another data set deals with T3, Nitric oxide synthase 3 (Homo sapiens). Briefly: Inhibitory activity of 100 uM compound against human endothelial nitric oxide synthase; Range is […]%-[…]%.
Conditions: not given
`N#Cc1ccc(C(=O)N2CCC3(CC2)N=C(N)c2c(F)ccc(F)c2N3)cn1` showed an inhibition of 50%.
Consider `N#Cc1ccc(C(=O)N2CCC3(CC2)N=C(N)c2c(F)ccc(F)c2N3)cc1`, for which the inhibition came to 50%.
On to `CSCCOC(=O)N1CCC2(CC1)N=C(N)c1c(F)cccc1N2`, for which the inhibition was 50%.
Turning to `N#Cc1ccc(C(=O)N2CCC3(CC2)N=C(N)c2c(F)cccc2N3)cc1`, the inhibition amounted to 50%.

The target is the same in another data set. Put plainly: Inhibitory activity of 100 uM compound against human endothelial nitric oxide synthase; range is […]%-[…]%. The note with it: at 100 µM.
Take `CCOC(=O)N1CCC2(CC1)N=C(N)c1c(Cl)cccc1N2`: the inhibition came to 50%.
